# Experimental data from different studies.
# Lines come from different studies, so protocols differ.
# Target: Phosphatidylinositol 4,5-bisphosphate 3-kinase catalytic subunit delta isoform (PIK3CD, Homo sapiens, UniProt O00329)
# Sequence (O00329 1-1044, as in one of the studies): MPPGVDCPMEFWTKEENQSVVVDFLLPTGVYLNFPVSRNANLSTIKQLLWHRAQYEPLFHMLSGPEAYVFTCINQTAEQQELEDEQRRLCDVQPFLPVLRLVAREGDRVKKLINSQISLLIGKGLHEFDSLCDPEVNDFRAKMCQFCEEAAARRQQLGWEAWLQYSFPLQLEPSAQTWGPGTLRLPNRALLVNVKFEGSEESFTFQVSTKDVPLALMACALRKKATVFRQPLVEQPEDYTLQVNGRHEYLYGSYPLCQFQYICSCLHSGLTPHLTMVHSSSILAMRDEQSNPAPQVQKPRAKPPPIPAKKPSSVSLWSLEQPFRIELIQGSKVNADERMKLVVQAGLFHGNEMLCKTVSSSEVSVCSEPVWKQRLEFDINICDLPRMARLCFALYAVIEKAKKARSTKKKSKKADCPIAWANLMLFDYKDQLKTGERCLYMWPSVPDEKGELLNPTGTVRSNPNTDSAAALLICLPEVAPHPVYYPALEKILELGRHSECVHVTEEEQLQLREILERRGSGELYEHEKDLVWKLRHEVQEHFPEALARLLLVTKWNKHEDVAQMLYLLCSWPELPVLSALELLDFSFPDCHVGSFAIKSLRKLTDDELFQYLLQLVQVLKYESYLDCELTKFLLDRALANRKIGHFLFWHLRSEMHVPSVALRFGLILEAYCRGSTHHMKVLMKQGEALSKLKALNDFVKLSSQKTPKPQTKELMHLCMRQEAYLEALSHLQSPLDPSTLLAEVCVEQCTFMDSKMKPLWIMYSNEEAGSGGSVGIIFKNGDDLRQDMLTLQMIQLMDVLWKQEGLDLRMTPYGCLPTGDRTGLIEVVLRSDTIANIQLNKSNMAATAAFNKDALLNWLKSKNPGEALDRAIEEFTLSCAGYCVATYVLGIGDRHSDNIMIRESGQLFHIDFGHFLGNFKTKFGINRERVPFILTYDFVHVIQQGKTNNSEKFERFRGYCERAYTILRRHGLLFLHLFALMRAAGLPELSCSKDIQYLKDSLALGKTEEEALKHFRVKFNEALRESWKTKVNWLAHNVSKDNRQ
Structure (SMILES),observed,method,tested at,remaining binding
CCc1ccccc1C(=O)Nc1n[nH]c2c(C)c(F)c(C3C(C#N)=C(C)N(C)C(C)=C3C#N)cc12,cell-free assay,competition with immobilised ligand,1 µM,90%
Cc1cnc(Nc2ccc(C(=O)N3CCC(N4CCCC4)CC3)cc2)nc1-c1cc2ccccc2s1,binding,competition with immobilised ligand,1 µM,90%
C[C@@H](c1ccc(-n2cnc3c(N)ncnc32)cc1)N1CCc2nn(C)c(Cc3ccccc3)c2C1=O,binding,competition with immobilised ligand,0.1 µM,61%
CNC(=O)Nc1ccc2c(c1)[C@@]1(CC2)OC(=O)N(CC(=O)N(Cc2ccc(F)cc2)[C@@H](C)C(F)(F)F)C1=O,cell-free assay,competition with immobilised ligand,1 µM,100%
C[C@H]1CCN(c2nccc(-c3cnn4ncccc34)n2)C1,binding,,1 µM,100%
Cc1cc(-n2nc(Cc3cc(F)cc(C(F)(F)F)c3)nc2C)ccc1C(N)=O,cell-free assay,competition with immobilised ligand,1 µM,52%
O=C(NCC1CCOCC1)c1n[nH]cc1NC(=O)c1c(F)cccc1F,binding,competition with immobilised ligand,1 µM,87%
Cc1nc(N2CC[C@@H](O)C2)ncc1-c1cc(C(F)(F)F)cc2[nH]ncc12,cell-free assay,competition with immobilised ligand,1 µM,72%
O=C(NCCCN1CCOCC1)c1ccc(Nc2ncc(Cl)c(-c3ccc(Cl)s3)n2)cc1,binding,competition with immobilised ligand,1 µM,100%
CN(c1nccc(-c2cnn3ncccc23)n1)C1CC1,binding,,1 µM,100%
O=C(NCCCN1CCOCC1)c1ccc(Nc2nccc(-c3cc4ccccc4s3)n2)cc1,binding,competition with immobilised ligand,1 µM,56%
CN(C)c1ncc(F)c(-c2cnn3ncccc23)n1,binding,,1 µM,98%
COc1cnc(Nc2cccc(S(N)(=O)=O)c2)nc1N1CCN(c2ccccc2)CC1,binding,competition with immobilised ligand,1 µM,81%
COc1ccnn2ncc(-c3ccnc(N(C)C)n3)c12,binding,,1 µM,68%
COc1ccc2c(c1)O[C@@H](c1ccc(OC)c(OC)c1)C[C@H]2NC(=O)C1(c2ccc3c(c2)OC(F)(F)O3)CC1,cell-free assay,competition with immobilised ligand,1 µM,97%
CN(C)c1nccc(-c2cnc3ncccn23)n1,binding,,1 µM,50%
CC1=C(C#N)[C@@H](c2ccc3[nH]nc(C)c3c2)C(C#N)=C(c2ccc(Cl)cc2)N1,cell-free assay,competition with immobilised ligand,1 µM,100%
COc1cnc(Nc2cccc(S(N)(=O)=O)c2)nc1N1CCN(c2ccccc2)C(=O)C1,binding,competition with immobilised ligand,1 µM,47%
COc1ncc2cc3ccccc3nc2c1C#N,cell-free assay,competition with immobilised ligand,5 µM,98%
N[C@@H]1CCN(c2nccc(-c3cnn4ncccc34)n2)C1,binding,,1 µM,100%
